Among the data in ChEMBL document CHEMBL4680130, “Substituted 4-phenylthiazoles: Development of potent and selective A, A and dual A/A adenosine receptor antagonists” (Eur J Med Chem, 2020) are Ki and inhibition values, retold here.

pKi: −log10 of the molar value.

Experiment [1] addresses T1, Adenosine receptor A3 (Rattus norvegicus, UniProt P28647).
T1 sequence (P28647 whole entry): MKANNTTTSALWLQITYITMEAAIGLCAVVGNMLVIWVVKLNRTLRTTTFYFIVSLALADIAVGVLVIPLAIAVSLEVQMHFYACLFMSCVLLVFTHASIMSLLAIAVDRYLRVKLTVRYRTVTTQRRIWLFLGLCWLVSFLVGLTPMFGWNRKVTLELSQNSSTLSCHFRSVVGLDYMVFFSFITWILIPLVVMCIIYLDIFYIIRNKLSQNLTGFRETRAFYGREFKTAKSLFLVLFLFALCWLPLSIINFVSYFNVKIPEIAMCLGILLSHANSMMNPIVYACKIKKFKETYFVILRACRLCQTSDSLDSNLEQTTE
In words: Displacement of [3H]NECA from rat adenosine receptor A3 expressed in CHO cell membranes incubated for 60 mins by radioligand competition assay. Also noted: species or system Cell membrane.

Experiment [2] concerns the target T2, Adenosine receptor A1 (Homo sapiens, UniProt P30542).
T2 sequence (P30542 whole entry): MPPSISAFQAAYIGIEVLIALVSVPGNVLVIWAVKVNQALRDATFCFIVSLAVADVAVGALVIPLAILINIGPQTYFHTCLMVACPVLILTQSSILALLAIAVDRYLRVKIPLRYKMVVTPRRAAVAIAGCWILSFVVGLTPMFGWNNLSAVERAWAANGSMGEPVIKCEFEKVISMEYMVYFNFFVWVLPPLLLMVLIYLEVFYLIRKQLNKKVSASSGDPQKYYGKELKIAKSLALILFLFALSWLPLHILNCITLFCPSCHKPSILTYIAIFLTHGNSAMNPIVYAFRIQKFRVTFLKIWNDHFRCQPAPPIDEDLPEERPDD
Put plainly: Displacement of [3H]CCPA from human adenosine receptor A1 expressed in CHO cell membranes incubated for 90 mins by radioligand competition assay. Also noted: species or system Cell membrane.

The target of experiment [3] is T3, Adenosine receptor A2b (Homo sapiens, UniProt P29275).
T3 sequence (P29275 whole entry): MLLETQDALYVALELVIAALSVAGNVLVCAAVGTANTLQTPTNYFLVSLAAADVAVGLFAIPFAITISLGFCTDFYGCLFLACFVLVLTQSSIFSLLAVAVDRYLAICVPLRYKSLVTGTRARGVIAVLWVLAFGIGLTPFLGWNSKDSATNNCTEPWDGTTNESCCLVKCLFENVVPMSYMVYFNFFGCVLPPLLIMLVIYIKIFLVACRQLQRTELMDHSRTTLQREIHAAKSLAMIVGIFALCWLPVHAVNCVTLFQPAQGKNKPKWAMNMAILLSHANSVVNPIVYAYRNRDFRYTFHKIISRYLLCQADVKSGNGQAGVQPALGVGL
Put plainly: Displacement of [3H]PSB-603 from human adenosine receptor A2B expressed in CHO cell membranes incubated for 75 mins by radioligand competition assay. Also noted: species or system Cell membrane.

In experiment [4] the target is T4, Adenosine receptor A3 (Homo sapiens, UniProt P0DMS8).
T4 sequence (P0DMS8 whole entry): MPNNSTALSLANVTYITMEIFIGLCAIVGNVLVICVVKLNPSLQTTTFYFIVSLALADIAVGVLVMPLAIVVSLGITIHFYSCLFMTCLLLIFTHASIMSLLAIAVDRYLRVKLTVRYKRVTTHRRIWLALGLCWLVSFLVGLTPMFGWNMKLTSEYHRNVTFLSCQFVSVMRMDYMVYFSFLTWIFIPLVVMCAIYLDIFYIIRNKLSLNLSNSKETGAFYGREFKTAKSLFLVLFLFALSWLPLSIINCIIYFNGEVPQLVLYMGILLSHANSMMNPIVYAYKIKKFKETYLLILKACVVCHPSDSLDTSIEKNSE
In words: Displacement of [3H]PSB-11 from human adenosine receptor A3 expressed in CHO cell membranes incubated for 60 mins by radioligand competition assay. Set-up: species or system Cell membrane.

Experiment [5] has as its target T5, Adenosine receptor A2a (Homo sapiens, UniProt P29274). In words: Displacement of [3H]MSX2 from human adenosine receptor A2A expressed in HEK293 cell membranes at 0.1 uM incubated for 30 mins by radioligand competition assay relative to control. The conditions noted are these: Cell membrane, in the assay text read “at 1 uM” for “at 0.1 uM”. Put shortly: (§1)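 A2A binding, [3H]MSX-2 1.0 nM. Membranes: rat brain striatum, or HEK293 cells expressing human A2A. Adenosine deaminase preincubation 20 min, then 30 min at rt in 50 mM Tris-HCl pH 7.4 with 2.5% DMSO. Nonspecific binding defined by 50 µM NECA. GF/B filtration, scintillation counting. Single-concentration percent inhibition, ≥3 experiments in duplicate or triplicate.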

Experiment [6] addresses T6, Adenosine receptor A1 (Rattus norvegicus, UniProt P25099).
T6 sequence (P25099 whole entry): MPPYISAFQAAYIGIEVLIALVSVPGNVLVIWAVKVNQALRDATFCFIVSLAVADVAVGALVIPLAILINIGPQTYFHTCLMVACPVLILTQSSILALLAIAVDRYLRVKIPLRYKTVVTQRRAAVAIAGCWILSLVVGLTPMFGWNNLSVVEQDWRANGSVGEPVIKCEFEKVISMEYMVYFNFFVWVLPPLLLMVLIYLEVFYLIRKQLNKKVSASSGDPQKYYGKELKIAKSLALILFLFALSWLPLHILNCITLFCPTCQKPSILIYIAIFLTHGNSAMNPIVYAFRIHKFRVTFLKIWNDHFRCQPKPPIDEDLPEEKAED
Put plainly: Displacement of [3H]CCPA from adenosine receptor A1 in rat brain cortex membranes incubated for 90 mins by radioligand competition assay. In kind it is cell membranes, Cell membrane.

For experiment [7], the target named is T5, Adenosine receptor A2a. Put plainly: Displacement of [3H]MSX2 from human adenosine receptor A2A expressed in HEK293 cell membranes incubated for 30 mins by radioligand competition assay. Set-up: species or system Cell membrane.
For experiment [8], the target named is Adenosine receptor A2a (Rattus norvegicus) (UniProt P30543). Put plainly: Displacement of [3H]MSX2 from adenosine receptor A2A in rat brain striatum membranes at 0.1 uM incubated for 30 mins by radioligand competition assay relative to control. To be noted: Cell membrane. Put shortly: as §1
Experiment [9] has as its target Adenosine receptor A2a (Rattus norvegicus, UniProt P30543). Put plainly: Displacement of [3H]MSX2 from adenosine receptor A2A in rat brain striatum membranes incubated for 30 mins by radioligand competition assay. The format is cell membranes, Cell membrane.
The target in experiment [10] is T7, Adenosine receptor A1 (Rattus norvegicus) (UniProt P25099).
T7 sequence (whole entry): T6 sequence (P25099 whole entry)
In words: Displacement of [3H]CCPA from adenosine receptor A1 in rat brain cortex membranes at 0.1 uM incubated for 90 mins by radioligand competition assay. The conditions noted are these: Cell membrane. Put shortly:
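A1 competition binding with [3H]CCPA, 0.5 nM. Membranes: CHO cells expressing human A1, or rat brain cortex. Membranes preincubated 20 min with adenosine deaminase (2 U/mL per mg protein). Incubation 90 min at rt in 50 mM Tris-HCl pH 7.4 with 2.5% final DMSO. Nonspecific binding defined by 10 µM 2-chloroadenosine. GF/B filtration, scintillation counting.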

T5 sequence (P29274 whole entry): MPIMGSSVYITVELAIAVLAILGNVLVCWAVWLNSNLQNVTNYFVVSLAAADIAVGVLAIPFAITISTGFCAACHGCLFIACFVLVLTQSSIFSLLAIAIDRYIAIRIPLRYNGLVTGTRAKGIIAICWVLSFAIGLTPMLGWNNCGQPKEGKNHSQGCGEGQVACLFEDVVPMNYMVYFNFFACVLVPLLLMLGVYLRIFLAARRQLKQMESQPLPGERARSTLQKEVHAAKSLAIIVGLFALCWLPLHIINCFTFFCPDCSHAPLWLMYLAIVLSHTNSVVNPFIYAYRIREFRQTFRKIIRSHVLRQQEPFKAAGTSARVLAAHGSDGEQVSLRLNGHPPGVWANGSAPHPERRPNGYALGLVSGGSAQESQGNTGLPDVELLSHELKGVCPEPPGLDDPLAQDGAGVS
Chain of Adenosine receptor A2a (Rattus norvegicus) (P30543 whole entry): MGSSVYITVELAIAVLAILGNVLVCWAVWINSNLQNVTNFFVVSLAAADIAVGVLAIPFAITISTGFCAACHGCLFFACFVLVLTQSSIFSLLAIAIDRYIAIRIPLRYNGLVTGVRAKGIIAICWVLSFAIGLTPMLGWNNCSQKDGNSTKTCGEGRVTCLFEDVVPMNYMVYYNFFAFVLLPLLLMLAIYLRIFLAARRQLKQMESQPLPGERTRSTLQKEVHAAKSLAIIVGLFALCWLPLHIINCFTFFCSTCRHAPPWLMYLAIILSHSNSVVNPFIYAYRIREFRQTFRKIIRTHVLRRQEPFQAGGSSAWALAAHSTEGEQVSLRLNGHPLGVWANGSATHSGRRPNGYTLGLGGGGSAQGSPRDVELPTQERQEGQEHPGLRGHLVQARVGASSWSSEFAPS
Chain of Adenosine receptor A2a (Rattus norvegicus, UniProt P30543) (P30543 whole entry): as above

As to `COc1ccc(-n2c(-c3sc(NC(=O)c4ccccc4)nc3-c3ccccc3)nc3ccccc3c2=O)cc1`, the pKi in [1] was 5.88; in experiment [2] it was less than 6.00; in [3] it was less than 7.00; in experiment [4], 8.08; in experiment [6], less than 6.00; in experiment [7] it was less than 6.00. Further, the pKi in experiment [9] was less than 6.00. The inhibition in [5] was 3%; in experiment [8] it was 17%; in experiment [10] (filed as antagonist), 10%.

Turning to `CCCOC(=O)c1c(-c2ccccc2)nc(CC)c(C(=O)SCC)c1CCC`, the results for the pKi in [2], in experiment [3] and in experiment [7] were less than 5.00, less than 5.00 and 5.44, respectively.

`Cn1c(=O)c2[nH]cnc2n(C)c1=O` [THEOPHYLLINE] had a pKi in experiment [1] of less than 4.00.

For the molecule `O=C(Nc1nc(-c2ccccc2)c(-c2nc3ccccc3c(=O)n2-c2ccccc2)s1)c1ccccc1`, the pKi in experiment [2] is less than 6.00; in [3], less than 7.00; in [4], 6.95; in experiment [6] it was less than 6.00; in [7], less than 6.00; in experiment [9], less than 6.00. For the same molecule, the figures for the inhibition in [8] and in experiment [10] (filed as antagonist) were 3% and 1%, respectively.

Take `Cc1ccc(-n2c(-c3sc(NC(=O)c4ccco4)nc3-c3ccccc3)nc3ccccc3c2=O)cc1`: the pKi in experiment [1] is 5.74; in experiment [2], less than 6.00; in experiment [3], less than 7.00; in experiment [4], 7.60; in experiment [6] it was less than 6.00; in experiment [7], less than 6.00. The molecule further had a pKi in experiment [9] of less than 6.00. Besides, the inhibition is 1% in [5], 6% in experiment [8] and 25% in experiment [10].

As for `O=C(Nc1nc(-c2ccccc2)c(-c2ccccn2)s1)c1ccccc1`, the pKi in experiment [2] was 7.04; in experiment [3], less than 7.00; in experiment [4], less than 6.00; in experiment [6] it was 8.46; in experiment [7] it was 7.08; in experiment [9], 6.41.

In experiment [3], `COc1cc(-c2nc(NC(C)=O)sc2-c2ccncc2)cc(OC)c1OC` gave a pKi of 5.49.

Consider `CC[C@@H]1CN2C(=O)N(C)c3nc(-c4ccccc4)[nH]c3C2=N1`, for which the negative-log Ki (pKi) in experiment [1] was less than 5.00; in experiment [3] it was 5.43; in [7] it was 6.97.

As for `COc1ccc(C(=O)Nc2nc(-c3ccccc3)c(-c3nc4ccccc4c(=O)n3-c3ccccc3)s2)cc1`, the pKi was less than 6.00 in experiment [2]; less than 7.00 in experiment [3]; 6.76 in experiment [4]; less than 6.00 in experiment [6]; less than 6.00 in [7]; less than 6.00 in experiment [9]. In addition, the inhibition in experiment [5] came out at 20%; in experiment [8] it was 1%; in [10] (filed as antagonist), 11%.

As for `COc1ccc(C(=O)Nc2nc(-c3ccccc3)c(-c3nc4ccccc4c(=O)n3-c3ccc(OC)cc3)s2)cc1`, the pKi was less than 5.00 in experiment [1]; less than 6.00 in experiment [2]; less than 7.00 in experiment [3]; 8.33 in experiment [4]; less than 6.00 in experiment [6]; less than 6.00 in experiment [7]. In experiment [9], this molecule showed a pKi of less than 6.00. Besides, the inhibition in experiment [5] came to 10%; in experiment [8] it was 1%; in experiment [10], 17%.

In the case of `Cc1ccc(-n2c(-c3sc(NC(=O)c4ccccc4)nc3-c3ccccc3)nc3ccccc3c2=O)cc1`, the pKi in [1] is 6.09; in experiment [2], less than 6.00; in experiment [3] it was less than 7.00; in [4], 8.04; in experiment [6], less than 6.00; in experiment [7] it was less than 6.00. Further, the pKi in experiment [9] was less than 6.00. Besides, the inhibition in experiment [8] turned out to be 17%; in experiment [10] (filed as antagonist) it was 23%.

As to `CC[C@@H]1CN2C(=O)N(C)c3nc(-c4cc(Cl)cc(Cl)c4Cl)[nH]c3C2=N1`, the pKi is 5.77 in experiment [2]; 4.52 in [3]; 6.09 in experiment [6]; 5.57 in experiment [7]; 5.22 in [9].

For the molecule `CCCCn1c(=O)c2[nH]c(C34CC5CC(CC3C5)C4)nc2n(CCCO)c1=O`, the pKi was 5.19 in [1]; 6.73 in experiment [3]; 5.64 in experiment [4]; 9.91 in experiment [6]; 6.26 in experiment [9].
